Assay results as given in ChEMBL document CHEMBL6115053, “Optimization and Characterization of N-Acetamide Indoles as Antimalarials That Target PfATP4” (J Med Chem, 2025).
In brackets after ≈: the same amount, converted by molar mass. Activity calls are given as the source filed them. The calls are words filed in the database; no cut-off is given here.

What was measured:
Plasmodium falciparum [1] = experiment: Antiplasmodial activity against asexual Plasmodium falciparum 3D7 infected in human […] cells assessed as reduction in parasite growth measured for 72 hrs by LDH assay; type: functional, organism-based; conditions: 3D7, 72 h
[2] = Metabolic stability in rat hepatocyte […] assessed as intrinsic clearance measured per 10^6 cells; type: ADME, cell-based; conditions: hepatocytes
[3] = Lipophilicity, logD of compound at pH 7.4 by shake-flask method; type: physicochemical; conditions: buffer
HepG2 = experiment: Cytotoxicity against human HepG2 cells assessed as inhibition of cell growth incubated for 48 hrs by celltiterglo assay; type: toxicity, cell-based; conditions: hepg2, 48 h
[4] = Aqueous solubility in PBS buffer at pH 7.4; type: physicochemical
[5] = Metabolic stability in human liver microsome assessed as intrinsic clearance; type: ADME; conditions: microsomes
[6] = Metabolic stability in mouse liver microsome assessed as intrinsic clearance; type: ADME; conditions: microsomes
Plasmodium falciparum [7] = experiment: Antimalarial activity against synchronized-ring stage Plasmodium falciparum 3D7 assessed as reduction in parasitemia at 10 times EC50 measured at 72 hrs post-treatment by LDH assay; type: functional, organism-based
In short: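 Parasite reduction ratio assay in P. falciparum 3D7 with an LDH read-out. Means and SDs were taken from three replicate experiments.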

Plasmodium falciparum [8] = experiment: Antiplasmodial activity against Plasmodium falciparum 3D7 infected in RBC assessed as reduction in parasite growth measured for 8 hrs by Giemsa-staining based microscopic analysis; type: functional, organism-based
In short: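 Giemsa-stained thin smears were read at 8 h and the percentages of extracellular and intracellular parasites counted, compared with untreated parasites at 0 h.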

Row | Structure (SMILES) | EC50 (Plasmodium falciparum [1]) [µM] | CC50 (HepG2) [µM] | other results
1 | O=C(Cn1ccc2ccc(-c3cnn(CC(F)(F)F)c3)cc21)Nc1ccccc1Cl | > 10 |  | 
2 | COc1cc(NC(=O)Cn2ccc3ccc(-c4cnn(C)c4)cc32)cc(OC)c1OC | 0.385 | > 40 | intrinsic clearance (CLint) [2]: 4.6 uL/min/10^6 cells; logD [3]: 3.5; solubility kinetic [4]: 4.6 µM (≈ 1.93 µg/mL); intrinsic clearance (CLint) [5]: 95 µL/min/mg
3 | COc1ccccc1NC(=O)Cn1ccc2ccc(-c3nnc(C)o3)cc21 | > 10 |  | 
4 | Cn1cc(-c2cnc3ccn(CC(=O)Nc4ccccc4Cl)c3c2)cn1 | > 10 |  | 
5 | Cc1c(-c2ccc3ccn(CC(=O)Nc4ccccc4Cl)c3c2)cnn1C | 0.248 | > 40 | 
6 | CCn1cc(-c2ccc3ccn(CC(=O)Nc4ccccc4Cl)c3c2)cn1 | > 10 | > 40 | 
7 | Cc1noc(-c2ccc3ccn(CC(=O)Nc4ccccc4Cl)c3c2)n1 | > 10 |  | 
8 | COc1cc(NC(=O)Cn2cc(Cl)c3ccc(-c4cn(C)nc4C)cc32)cc(OC)c1OC | 0.022 |  | 
9 | Cc1nnc(-c2ccc3ccn(CC(=O)Nc4cccnc4Cl)c3c2)o1 | 1.17 | > 40 | intrinsic clearance (CLint) [2]: 27 uL/min/10^6 cells; logD [3]: 2.1; solubility kinetic [4]: 73 µM (≈ 26.8 µg/mL); intrinsic clearance (CLint) [5]: 57 µL/min/mg
10 | Cc1nnc(-c2ccc3ccn(CC(=O)Nc4ccccc4F)c3c2)o1 | 2.1 | > 40 | 
11 | COc1cc(NC(=O)Cn2cc(Cl)c3cc(F)c(-c4cn(C)nc4C)cc32)cc(OC)c1OC | 0.108 | > 40 | intrinsic clearance (CLint) [2]: 5.7 uL/min/10^6 cells; logD [3]: 4.8; intrinsic clearance (CLint) [6]: 73 µL/min/mg; solubility kinetic [4]: 2.5 µM (≈ 1.22 µg/mL); intrinsic clearance (CLint) [5]: 64 µL/min/mg
12 | O=C(Cn1ccc2ccc(-c3cnn(-c4ccccc4)c3)cc21)Nc1ccccc1Cl | > 10 |  | 
13 | COc1cccc(NC(=O)Cn2ccc3ccc(-c4nnc(C)o4)cc32)c1 | 3.6 | > 40 | 
14 | Cn1cc(-c2ccc3ccn(CC(=O)Nc4ccccc4Cl)c3n2)cn1 | 1.53 | > 40 | intrinsic clearance (CLint) [2]: 92 uL/min/10^6 cells; logD [3]: 3.3; solubility kinetic [4]: 2.5 µM (≈ 0.915 µg/mL); intrinsic clearance (CLint) [5]: 458 µL/min/mg
15 | CC(C(=O)Nc1ccccc1Cl)n1ccc2ccc(-c3cnn(C)c3)cc21 (centres undefined) |  | > 40 | 
16 | Cc1ccc(-c2ccc3ccn(CC(=O)Nc4ccccc4Cl)c3c2)s1 | > 10 |  | 
17 | Cc1nnc(-c2ccc3ccn(CC(=O)Nc4cccc(C#N)c4)c3c2)o1 | 0.99 | > 40 | 
18 | O=C(Cn1ccc2ccc(-c3cnn(C(F)F)c3)cc21)Nc1ccccc1Cl | 1.5 | > 40 | 
19 | Cc1nnc(-c2ccc3ccn(CC(=O)Nc4ccccn4)c3c2)o1 | 4.78 | > 40 | 
20 | Cn1cc(-c2cc3c(ccn3CC(=O)Nc3ccccc3Cl)cn2)cn1 | 8.45 | > 40 | 
21 | Cc1cn(CC(=O)Nc2ccccc2Cl)c2cc(-c3cnn(C)c3)ccc12 | 0.868 | > 40 | 
22 | Cc1ncc(-c2ccc3ccn(CC(=O)Nc4ccccc4Cl)c3c2)s1 | 1.9 | > 40 | 
23 | Cc1nnc(-c2ccc3ccn(CC(=O)Nc4ccc(C#N)cc4)c3c2)o1 | > 10 |  | 
24 | Cn1cc(-c2ccc3ncn(CC(=O)Nc4ccccc4Cl)c3c2)cn1 | > 10 |  | 
25 | Cn1cc(-c2ccc3c(Cl)cn(CC(=O)Nc4ccccc4Cl)c3c2)cn1 | 0.138 | > 40 | intrinsic clearance (CLint) [2]: 29 uL/min/10^6 cells; logD [3]: 4.6; intrinsic clearance (CLint) [6]: 177 µL/min/mg; solubility kinetic [4]: < 2.5 µM; intrinsic clearance (CLint) [5]: 65 µL/min/mg

Row | Structure (SMILES) | EC50 (Plasmodium falciparum [1]) [µM] | CC50 (HepG2) [µM] | other results
26 | Cc1nnc(-c2ccc3ccn(CC(=O)Nc4cccc(F)c4)c3c2)o1 | 1.45 | > 40 | 
27 | Cc1ccc(-c2ccc3ccn(CC(=O)Nc4ccccc4Cl)c3c2)cc1 | > 10 |  | 
28 | Cc1nnc(-c2ccc3ccn(CC(=O)Nc4cccnc4)c3c2)o1 | 4.25 | > 40 | 
29 | O=C(Cn1ccc2ccc(-c3cnn(C(F)(F)F)c3)cc21)Nc1ccccc1Cl | > 10 |  | 
30 | Cc1nnc(-c2ccc3ccn(CC(=O)Nc4cccc(Cl)c4)c3c2)o1 | 0.898 | > 40 | 
31 | Cc1nnc(-c2ccc3ccn(CC(=O)Nc4cccc(Cl)c4Cl)c3c2)o1 | 1.33 | > 40 | 
32 | Cc1ccc(NC(=O)Cn2ccc3ccc(-c4nnc(C)o4)cc32)cc1 | 5.35 | > 40 | 
33 | Cc1nnc(-c2ccc3ccn(CC(=O)N(C)c4ccccc4)c3c2)o1 | > 10 |  | 
34 | Cc1nnc(-c2ccc3ccn(CC(=O)Nc4ccc(C(F)(F)F)cc4)c3c2)o1 | 2.1 | > 40 | 
35 | Cc1nnc(-c2ccc3ccn(CC(=O)Nc4ccncc4)c3c2)o1 | 4.68 | > 40 | 
36 | Cc1nnc(-c2ccc3ccn(CC(=O)Nc4cc(F)ccc4Cl)c3c2)o1 | 0.683 | > 40 | 
37 | Cc1nnc(-c2ccc3ccn(CC(=O)Nc4cc(F)ccc4F)c3c2)o1 | 1.25 | > 40 | 
38 | Cc1nnc(-c2ccc3ccn(CC(=O)Nc4c(F)cccc4F)c3c2)o1 | 1.65 | > 40 | 
39 | CC(C)c1nnc(-c2ccc3ccn(CC(=O)Nc4ccccc4Cl)c3c2)o1 | > 10 |  | 
40 | Cc1nnc(-c2ccc3ccn(CC(=O)Nc4cc(F)cc(F)c4)c3c2)o1 | 1.18 | > 40 | 
41 | COc1ccc(NC(=O)Cn2ccc3ccc(-c4nnc(C)o4)cc32)cc1 | 7.8 | > 40 | 
42 | O=C(Cn1ccc2ccc(-c3nnco3)cc21)Nc1ccccc1Cl | > 10 |  | 
43 | COc1cc(NC(=O)Cn2cc(Cl)c3ccc(-c4cnn(C)c4)cc32)cc(OC)c1OC | 0.049 | > 40 | intrinsic clearance (CLint) [2]: < 1 uL/min/10^6 cells; logD [3]: 4.2; intrinsic clearance (CLint) [6]: 53 µL/min/mg; solubility kinetic [4]: 2.5 µM (≈ 1.14 µg/mL); intrinsic clearance (CLint) [5]: 15 µL/min/mg
44 | O=C(Cn1ccc2ccc(-c3nnc(C(F)(F)F)o3)cc21)Nc1ccccc1Cl | > 10 |  | 
45 | Cc1nnc(-c2ccc3ccn(CC(=O)Nc4ccccc4)c3c2)o1 | 1.63 | > 40 | 
46 | Cc1ccc(-c2ccc3ccn(CC(=O)Nc4ccccc4Cl)c3c2)cn1 | > 10 |  | 
47 | Cc1cccc(NC(=O)Cn2ccc3ccc(-c4nnc(C)o4)cc32)c1 | 2.8 | > 40 | 
48 | COc1cc(NC(=O)Cn2ccc3ccc(-c4cn(C)nc4C)cc32)cc(OC)c1OC | 0.1 | > 40 | intrinsic clearance (CLint) [2]: 11 uL/min/10^6 cells; logD [3]: 3.2; intrinsic clearance (CLint) [6]: 207 µL/min/mg; solubility kinetic [4]: 8.6 µM (≈ 3.74 µg/mL); intrinsic clearance (CLint) [5]: 105 µL/min/mg
49 | Cc1cc(-c2ccc3ccn(CC(=O)Nc4ccccc4Cl)c3c2)cnn1 | 3.65 |  | 
50 | Cc1nnc(-c2ccc3ccn(CC(=O)Nc4ccccc4C#N)c3c2)o1 | 3.48 | > 40 | 

Row | Structure (SMILES) | EC50 (Plasmodium falciparum [1]) [µM] | CC50 (HepG2) [µM] | other results
51 | Cc1n[nH]c(C)c1-c1ccc2ccn(CC(=O)Nc3ccccc3Cl)c2c1 | 3.6 | > 40 | 
52 | Cn1cc(-c2ccc3c(Br)cn(CC(=O)Nc4ccccc4Cl)c3c2)cn1 | 0.165 | > 40 | 
53 | Cc1nn(C)c(C)c1-c1ccc2ccn(CC(=O)Nc3ccccc3Cl)c2c1 | 0.31 | > 40 | 
54 | CC(C)n1cc(-c2ccc3ccn(CC(=O)Nc4ccccc4Cl)c3c2)cn1 | > 10 |  | 
55 | Cc1nn(C)cc1-c1ccc2ccn(CC(=O)Nc3ccccc3Cl)c2c1 | 0.23 | > 40 | 
56 | Cc1nnc(-c2ccc3ccn(CC(=O)Nc4cccc(C(F)(F)F)c4)c3c2)o1 | 0.615 | > 40 | 
57 | Cc1nnc(-c2ccc3ccn(CC(=O)Nc4ccncc4Cl)c3c2)o1 | 7.13 | > 40 | 
58 | COc1ccc(NC(=O)Cn2ccc3ccc(-c4nnc(C)o4)cc32)cc1OC | 1.55 | > 40 | 
59 | Cc1nnc(-c2ccc3ccn(CC(=O)Nc4ccccc4C(F)(F)F)c3c2)o1 | 3.1 | > 40 | 
60 | Cc1nnc(-c2ccc3ccn(CC(=O)Nc4ccccc4C)c3c2)o1 | 1.18 |  | 
61 | Cc1cccc(-c2ccc3ccn(CC(=O)Nc4ccccc4Cl)c3c2)c1 | 1.11 | > 40 | 
62 | Cn1cc(-c2ccc3ccn(CC(=O)Nc4ccccc4Cl)c3c2)c(C(F)(F)F)n1 | 0.043 | > 40 | intrinsic clearance (CLint) [2]: 92 uL/min/10^6 cells; logD [3]: 4.7; solubility kinetic [4]: 2.5 µM (≈ 1.08 µg/mL); intrinsic clearance (CLint) [5]: 488 µL/min/mg
63 | COc1cc(NC(=O)Cn2ccc3ccc(-c4nnc(C)o4)cc32)cc(OC)c1 | 1.18 | > 40 | 
64 | Cn1cc(-c2ccc3cnn(CC(=O)Nc4ccccc4Cl)c3c2)cn1 | > 10 |  | 
65 | Cn1cc(-c2ccc3c(F)cn(CC(=O)Nc4ccccc4Cl)c3c2)cn1 | 0.33 | > 40 | 
66 | Cc1nnc(-c2ccc3ccn(CC(=O)Nc4ccc(F)cc4)c3c2)o1 | 3.8 | > 40 | 
67 | Cc1nnc(-c2ccc3ccn(CC(=O)Nc4ccc(Cl)cc4)c3c2)o1 | 4.47 | > 40 | 
68 | Cn1ccc(-c2ccc3ccn(CC(=O)Nc4ccccc4Cl)c3c2)n1 | > 10 |  | 
69 | Cc1nnc(-c2ccc3ccn(CC(=O)Nc4cc(Cl)cc(Cl)c4)c3c2)o1 | 3.88 | > 40 | 
70 | Cc1cc2ccc(-c3cnn(C)c3)cc2n1CC(=O)Nc1ccccc1Cl |  | > 40 | 
71 | CCc1nc(N)nc(N)c1-c1ccc(Cl)cc1 |  |  | Activity (Plasmodium falciparum [7]): Active
72 | Cc1cc(-c2ccc3ccn(CC(=O)Nc4ccccc4Cl)c3c2)ccn1 | 2.83 |  | 
73 | Cc1nnc(-c2ccc3ccn(CC(=O)Nc4cccc(F)c4Cl)c3c2)o1 | 1.33 | > 40 | 
74 | CCN(CC)CCCC(C)Nc1ccnc2cc(Cl)ccc12 (centres undefined) |  |  | Activity (Plasmodium falciparum [7]): Active; Activity (Plasmodium falciparum [8]): Active
